Laboratory results from paper PMC6045484 (ACS Omega, 2018).
Converted amounts (≈) assume the structure as drawn. “Also recorded” adds a separate entry of the source.

Tests used:
[1] = test system: C. albicans ATCC90028; assay: in vitro antifungal activity; assay type: cell-based, Candida albicans; details: Candida albicans; for IC50: ATCC90028, read-out: C. albicans IC50; for MFC: ATCC90028, read-out: C. albicans MFC; for MIC: ATCC90028, read-out: C. albicans MIC
How it was run: (§1)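 Modified NCCLS broth method in Sabouraud dextrose. Inoculum set by OD630 to 1.5 × 10^3 CFU/mL. Test compound serially diluted in 20% DMSO/saline, duplicate wells, up to 20 μg/mL. Incubated 70–74 h at 35 °C; 530 nm read before and after. IC50 is 50% growth inhibition; MIC is no detectable growth. MFC from clear wells subcultured on agar. Amphotericin B control.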

[2] = test system: M. intracellulare (ATCC23068); assay: in vitro antibacterial activity, modified alamarBlue procedure; assay type: cell-based, Mycobacterium intracellulare; details: Mycobacterium intracellulare; for IC50: ATCC23068, read-out: IC50 (concentration that affords 50% growth inhibition), M. intracellulare; for MBC: ATCC23068, read-out: MBC (minimum bactericidal concentration), M. intracellulare; for MIC: ATCC23068, read-out: MIC, M. intracellulare
How it was run: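 Modified alamarBlue microplate method. Test compound serially diluted in 20% DMSO/saline, duplicate wells, up to 20 μg/mL. Inoculum 2.0 × 10^6 CFU/mL in Middlebrook 7H9 with OADC, pH 7.3, containing 5% alamarBlue. Incubated 70–74 h at 37 °C, 10% CO2; fluorescence 544ex/590em read before and after. MIC: no blue-to-pink change. MBC by subculturing blue wells on agar. Ciprofloxacin control.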

[3] = test system: SK-MEL, KB, BT-549, SK-OV-3, VERO and LLC-PK1 cells; assay: cytotoxicity, neutral red uptake assay; assay type: cell-based, mammalian; details: highest test concentration 4760 ng/mL
How it was run: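 Cells seeded at 25 000/well and allowed 24 h to reach confluence. Test compound was then added and incubated 48 h. Viable cells were counted by a modified neutral red uptake method. The panel was four human cancer lines and two noncancerous mammalian kidney lines. Doxorubicin served as positive control and DMSO as negative control.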

[4] = test system: A. fumigatus ATCC 90906; assay: in vitro antifungal activity; assay type: cell-based, Aspergillus fumigatus; details: Aspergillus fumigatus; for IC50: ATCC90906, read-out: A. fumigatus IC50; for MFC: ATCC90906, read-out: A. fumigatus MFC; for MIC: ATCC90906, read-out: A. fumigatus MIC
How it was run: as §1

[5] = test system: P. falciparum (W2); assay: in vitro antimalarial activity, plasmodial LDH; assay type: cell-based, Plasmodium falciparum; details: Plasmodium falciparum, W2, 72 h, read-out: P. falciparum (W2) IC50, CQ-resistant W2 strain, 72 h
How it was run: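 P. falciparum-infected erythrocytes (2% parasitemia, 2% hematocrit) in RPMI 1640 with 10% human serum and 60 μg/mL amikacin. Exposed to test compound dilutions for 72 h at 37 °C under 90% N2/5% O2/5% CO2. LDH measured with Malstat reagent (30 min, room temperature), then NBT/PES for 1 h in the dark, stopped with 5% acetic acid, read at 650 nm. IC50 from dose-response curves.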

[6] = test system: P. berghei (sensitive strain); assay: blood-schizontocidal activity against P. berghei infection in mice; assay type: in vivo, Plasmodium berghei; details: Swiss mice
How it was run: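 Swiss mice of either sex (about 15–20 g, same age), six per group, inoculated intraperitoneally on day 0 with 1 × 10^7 infected erythrocytes from a donor mouse. Oral test compound at 100, 50, 25 or 10 mg/kg, CQ diphosphate (10 mg/kg/day × 4) or vehicle started 4 h later, on D0 to D+3. Giemsa tail-blood smears on D+4 and D+7. Curative: parasites eliminated, no relapse, all mice surviving to D+60.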

[7] = test system: C. neoformans ATCC90113; assay: in vitro antifungal activity; assay type: cell-based, Cryptococcus neoformans; details: Cryptococcus neoformans; for IC50: ATCC90113, read-out: C. neoformans IC50; for MFC: ATCC90113, read-out: C. neoformans MFC; for MIC: ATCC90113, read-out: C. neoformans MIC
How it was run: as §1

[8] = test system: MRSA (ATCC33591); assay: in vitro antibacterial activity; assay type: cell-based, methicillin-resistant Staphylococcus aureus; details: Staphylococcus aureus, ATCC33591|MRSA, read-out: MIC, MRSA
How it was run: (§2)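 Test compound serially diluted in 20% DMSO/saline and plated in duplicate, up to 20 μg/mL. Inoculum in cation-adjusted Mueller–Hinton broth, pH 7.3, set by OD630 to 5 × 10^5 CFU/mL. Incubated 16–20 h at 35 °C; 530 nm read before and after. IC50 is 50% growth inhibition; MIC is no detectable growth. MBC from clear wells subcultured on agar. Ciprofloxacin control.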

[9] = test system: SA (ATCC29213); assay: in vitro antibacterial activity; assay type: cell-based; details: Staphylococcus aureus; for IC50: ATCC29213, read-out: IC50 (concentration that affords 50% growth inhibition), SA; for MBC: ATCC29213, read-out: MBC (minimum bactericidal concentration), SA; for MIC: ATCC29213, read-out: MIC, SA
How it was run: as §2

[10] = test system: P. falciparum (D6); assay: in vitro antimalarial activity, plasmodial LDH; assay type: cell-based, Plasmodium falciparum; details: Plasmodium falciparum, D6, 72 h, read-out: P. falciparum (D6) IC50
[11] = test system: L. donovani promastigotes; assay: in vitro antileishmanial activity, alamarBlue assay; assay type: cell-based, Leishmania donovani; details: Leishmania donovani, 48 h; for IC50: read-out: L. donovani IC50, promastigotes, 48 h; for IC90: read-out: L. donovani IC90, promastigotes, 48 h

SMILES | IC50 [1] [µg/mL] | MFC [1] [µg/mL] | MIC [1] [µg/mL] | IC50 [2] [µg/mL] | MBC [2] [µg/mL] | MIC [2] [µg/mL] | cytotoxicity CTX [3] | IC50 [4] [µg/mL] | MFC [4] [µg/mL] | MIC [4] [µg/mL] | IC50 [5] [µg/mL] | P. berghei blood-schizontocidal activity (mice cured/treated) ([6]; 100 mg/kg/day × 4, oral) | IC50 [7] [µg/mL] | MFC [7] [µg/mL] | MIC [7] [µg/mL] | MIC [8] [µg/mL] | IC50 [9] [µg/mL] | MBC [9] [µg/mL] | MIC [9] [µg/mL] | IC50 [10] [µg/mL] | also measured
CCCCCOc1c(OC)cc(NC(C)CCCN)c2nc(C(C)(C)C)cc(C)c12 (stereo not drawn) [compound 51, N^4-(5-Pentyloxy-2-tert-butyl-6-methoxy-4-methylquinolin-8-yl)pentane-1,4-diamine] | > 20 | > 20 | > 20 | 10.8 (≈ 25.9 µM) | 20 (≈ 48.1 µM) | 20 (≈ 48.1 µM) | NC (NC, not cytotoxic up to 4760 ng/mL (4.76 μg/mL)) | > 20 | > 20 | > 20 | 3.8 (≈ 9.14 µM) | inactive (0/6) | 4.45 (≈ 10.7 µM) | 20 (≈ 48.1 µM) | 20 (≈ 48.1 µM) | 20 (≈ 48.1 µM) | 18.9 (≈ 45.5 µM) | > 20 | > 20 | 4.5 (≈ 10.8 µM) | IC50 [11]: 16.2 µg/mL (≈ 38.9 µM); IC90 [11]: 23.9 µg/mL (≈ 57.4 µM)
CCCCCOc1c(OC)cc(NC(C)CCCNC(=O)C(N)CCCCN)c2nc(C(C)(C)C)ccc12 (stereo not drawn) [compound 92, 2,6-Diamino-N-(4-(2-tert-butyl-6-methoxy-5-(pentyloxy)quinolin-8-ylamino)-pentyl)hexanamide] | > 20 | > 20 | > 20 | > 20 | > 20 | > 20 | NC (NC, not cytotoxic up to 4760 ng/mL (4.76 μg/mL)) | > 20 | > 20 | > 20 | 0.052 (≈ 0.0982 µM) | 100% cure and curative (6/6) | 10.9 (≈ 20.5 µM) | > 20 | > 20 | > 20 | > 20 | > 20 | > 20 | 0.11 (≈ 0.208 µM) | P. berghei blood-schizontocidal activity (mice cured/treated) ([6]; 25 mg/kg/day × 4, oral): inactive (0/6); P. berghei blood-schizontocidal activity (mice cured/treated) ([6]; 50 mg/kg/day × 4, oral): suppressive activity; also recorded: active (4/6)
CCCCCCCCOc1c(OC)cc(NC(C)CCCNC(=O)C(N)Cc2ccccc2)c2nc(C(C)(C)C)ccc12 (stereo not drawn) [compound 121, 2-Amino-N-(4-(2-tert-butyl-6-methoxy-5-(octyloxy)quinolin-8-ylamino)pentyl)-3-phenylpropanamide] | > 20 | > 20 | > 20 | > 20 | > 20 | > 20 | NC (NC, not cytotoxic up to 4760 ng/mL (4.76 μg/mL)) | > 20 | > 20 | > 20 | > 4.76 | 100% cure and curative (6/6) | 17.3 (≈ 29.3 µM) | > 20 | > 20 | > 20 | 7.79 (≈ 13.2 µM) | > 20 | > 20 | > 4.76 | P. berghei blood-schizontocidal activity (mice cured/treated) ([6]; 25 mg/kg/day × 4, oral): inactive (0/6); P. berghei blood-schizontocidal activity (mice cured/treated) ([6]; 50 mg/kg/day × 4, oral): suppressive activity; also recorded: active (3/6); IC50 [11]: 11.8 µg/mL (≈ 20 µM); IC90 [11]: 28.7 µg/mL (≈ 48.5 µM)
CCCCOc1c(OC)cc(NC(C)CCCN)c2nc(C(C)(C)C)cc(C)c12 (stereo not drawn) [compound 50, N^4-(5-Butoxy-2-tert-butyl-6-methoxy-4-methylquinolin-8-yl)pentane-1,4-diamine] | 15 (≈ 37.4 µM) | > 20 | > 20 | 5.97 (≈ 14.9 µM) | 20 (≈ 49.8 µM) | 10 (≈ 24.9 µM) | NC (NC, not cytotoxic up to 4760 ng/mL (4.76 μg/mL)) | 14.7 (≈ 36.6 µM) | > 20 | > 20 | 0.98 (≈ 2.44 µM) | curative (6/6) | 0.58 (≈ 1.44 µM) | 2.5 (≈ 6.23 µM) | 1.25 (≈ 3.11 µM) | 5 (≈ 12.5 µM) | 3.49 (≈ 8.69 µM) | 10 (≈ 24.9 µM) | 5 (≈ 12.5 µM) | 2.2 (≈ 5.48 µM) | P. berghei blood-schizontocidal activity (mice cured/treated) ([6]; 50 mg/kg/day × 4, oral): suppressive activity; also recorded: active (4/6); IC50 [11]: 1.5 µg/mL (≈ 3.74 µM); IC90 [11]: 3.65 µg/mL (≈ 9.09 µM)
CCCCCCCOc1c(OC)cc(NC(C)CCCNC(=O)C(N)CCCNC(=N)N)c2nc(C(C)(C)C)ccc12 (stereo not drawn) [compound 111, 2-Amino-N-(4-(2-tert-butyl-5-(heptyloxy)-6-methoxyquinolin-8-ylamino)pentyl)-5-guanidinopentanamide] | > 20 | > 20 | > 20 | > 20 | > 20 | > 20 | NC (NC, not cytotoxic up to 4760 ng/mL (4.76 μg/mL)) | > 20 | > 20 | > 20 | 0.24 (≈ 0.41 µM) | 100% cure and curative (6/6) | 13.2 (≈ 22.6 µM) | > 20 | > 20 | > 20 | > 20 | > 20 | > 20 | 0.39 (≈ 0.666 µM) | P. berghei blood-schizontocidal activity (mice cured/treated) ([6]; 25 mg/kg/day × 4, oral): inactive (0/6); P. berghei blood-schizontocidal activity (mice cured/treated) ([6]; 50 mg/kg/day × 4, oral): 100% cure and curative (6/6)
CCCCCCOc1c(OC)cc(NC(C)CCCNC(=O)C(N)CCCCN)c2nc(C(C)(C)C)ccc12 (stereo not drawn) [compound 99, 2,6-Diamino-N-(4-(2-tert-butyl-5-(hexyloxy)-6-methoxyquinolin-8-ylamino)-pentyl)hexanamide] | > 20 | > 20 | > 20 | > 20 | > 20 | > 20 | NC (NC, not cytotoxic up to 4760 ng/mL (4.76 μg/mL)) | > 20 | > 20 | > 20 | 0.036 (≈ 0.0662 µM) | 100% cure and curative (6/6) | 18.6 (≈ 34.3 µM) | > 20 | > 20 | > 20 | > 20 | > 20 | > 20 | 0.09 (≈ 0.166 µM) | P. berghei blood-schizontocidal activity (mice cured/treated) ([6]; 25 mg/kg/day × 4, oral): inactive (0/6); P. berghei blood-schizontocidal activity (mice cured/treated) ([6]; 50 mg/kg/day × 4, oral): suppressive activity; also recorded: active (3/6)
